Reference: ChEMBL document CHEMBL1122522, “Conformationally restricted retinoids” (1984)
The source made the active and inactive calls. The rule behind the calls is not given here.

Columns and labels:
Cricetinae gen. sp. [1] = test: Activity of compound the was expressed as ratio of active hamster tracheal organ cultures(TOC) to the total cultures at 10e-12 M concentration; 6/15; assay type: functional, Cricetulus griseus, Trachea
How it was run: (§1)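 Tracheal organ cultures came from vitamin A-deficient hamsters. Each culture was scored for reversal of keratinization and reported as active cultures out of total cultures at each retinoid concentration tested (10⁻⁸ to 10⁻¹² M). The protocol followed earlier published methods.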

Cricetinae gen. sp. [2] = test: Activity of compound the was expressed as ratio of active hamster tracheal organ cultures(TOC) to the total cultures at 10e-10 M concentration; 15/15; assay type: functional, Cricetulus griseus, Trachea; how it was run: as §1
[3] = molecular target: T1, Ornithine decarboxylase (Mus musculus) (UniProt P00860); test: TInhibition of the induction of ornithine decarboxylase in mouse epidermis by the tumor promoter 12-O-tetradecanoylphorbol-13-acetate (ODC) at dose 1.7 nmol*-p<0.001
T1 sequence (whole entry): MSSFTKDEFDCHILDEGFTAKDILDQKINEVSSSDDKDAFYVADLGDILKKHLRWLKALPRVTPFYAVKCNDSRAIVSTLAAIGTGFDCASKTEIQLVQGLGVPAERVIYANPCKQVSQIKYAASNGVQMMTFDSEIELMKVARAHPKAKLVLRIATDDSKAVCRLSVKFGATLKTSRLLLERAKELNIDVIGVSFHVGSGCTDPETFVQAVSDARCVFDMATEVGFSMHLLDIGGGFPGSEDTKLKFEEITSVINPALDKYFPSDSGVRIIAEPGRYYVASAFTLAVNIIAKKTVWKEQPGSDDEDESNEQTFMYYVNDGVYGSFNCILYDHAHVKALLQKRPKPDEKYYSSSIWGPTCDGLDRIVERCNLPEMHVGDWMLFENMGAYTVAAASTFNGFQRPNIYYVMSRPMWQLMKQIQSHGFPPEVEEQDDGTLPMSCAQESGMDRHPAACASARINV

[4] = Percent survivors at dose 10 umol/kg day; assay type: functional, Mus musculus
How it was run: (§2)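 Adult female Swiss mice (20–25 g) had chow and water ad libitum. The retinoid was homogenized as a suspension in aqueous 8% Cremophor EL plus 10% propylene glycol. It was given ip as 10 weekday injections over 14 days. Controls received vehicle alone. Survivors were weighed on days 1, 5, 10 and 15, and dates of death were recorded. Survival was scored at days 8 and 15.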

Mus musculus [5] = organism: Mus musculus; test: Percent decrease in average number of papillomas 1.7 at dose*-p<0.001; assay type: functional
How it was run: (§3)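 Female Charles River CD-1 mice, 8 weeks old, in random groups of 25–30, were shaved 2 days before initiation with 200 nmol DMBA in acetone on the back. From 2 weeks on, 8.5 nmol TPA was applied twice weekly for 20 weeks. Retinoid in 0.2 mL acetone, or acetone alone for controls, was given 1 h before each TPA dose. Papillomas were counted weekly, and mean papillomas per mouse were compared with controls at 20 weeks.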

[6] = Percent survivors at dose 3.3 umol/kg day; assay type: functional, Mus musculus; how it was run: as §2
Mus musculus [7] = organism: Mus musculus; test: Tested for relative activity in a 20-week anti-papilloma experiment in female CD-1 mice at dose 0.17 nmol; assay type: functional; how it was run: as §3
Mus musculus [8] = organism: Mus musculus; test: Tested for relative activity in a 20-week anti-papilloma experiment in female CD-1 mice at dose 17 nmol; e-Animalsdied at 3-7 weeks; assay type: functional, organism-based; how it was run: as §3
[9] = Percent survivors at dose 30 umol/kg day; assay type: functional, Mus musculus; how it was run: as §2
Mus musculus [10] = organism: Mus musculus; test: Tested for relative activity in a 20-week anti-papilloma experiment in female CD-1 mice at dose 1.7 nmol; assay type: functional; how it was run: as §3
[11] = Mortality range in days at dose 20 umol/kg day; 6-8; assay type: functional, Mus musculus; how it was run: as §2
Mus musculus [12] = organism: Mus musculus; test: Percent decrease in average number of papillomas 0.17 at dose*-p<0.001; assay type: functional; how it was run: as §3
Mus musculus [13] = organism: Mus musculus; test: Tested for relative activity in a 20-week anti-papilloma experiment in female CD-1 mice at dose 170 nmol;d- Animals died at 1-2 weeks; assay type: functional, organism-based; how it was run: as §3
Cricetinae gen. sp. [14] = test: Molarity required to effect reversal of keratinization in 50% of cultures.; assay type: functional, Cricetulus griseus
Cricetinae gen. sp. [15] = test: Activity of compound the was expressed as ratio of active hamster tracheal organ cultures(TOC) to the total cultures at 10e-11 M concentration; 15/15; assay type: functional, Cricetulus griseus, Trachea; how it was run: as §1
[16] = Mortality range in days at dose 30 umol/kg day; 10-15; assay type: functional, Mus musculus; how it was run: as §2
[17] = Mortality range in days at dose 30 umol/kg day; 7-11; assay type: functional, Mus musculus; how it was run: as §2
[18] = molecular target: T1, Ornithine decarboxylase (Mus musculus); test: Inhibition of the induction of ornithine decarboxylase in mouse epidermis by the tumor promoter 12-O-tetradecanoylphorbol-13-acetate (ODC) at dose 17 nmol*-p<0.001
[19] = Percent survivors at dose 1.0 umol/kg day; assay type: functional, Mus musculus; how it was run: as §2
[20] = Mortality range in days at dose 30 umol/kg day; 7-10; assay type: functional, Mus musculus; how it was run: as §2
Cricetinae gen. sp. [21] = test: Activity of compound the was expressed as ratio of active hamster tracheal organ cultures(TOC) to the total cultures at 10e-9 M concentration; 8/14; assay type: functional, Cricetulus griseus, Trachea; how it was run: as §1
[22] = molecular target: T1, Ornithine decarboxylase (Mus musculus); test: Inhibition of the induction of ornithine decarboxylase in mouse epidermis by the tumor promoter 12-O-tetradecanoylphorbol-13-acetate (ODC) at dose 1.7 nmol * p<0.02
[23] = molecular target: T1, Ornithine decarboxylase (Mus musculus); test: Inhibition of the induction of ornithine decarboxylase in mouse epidermis by the tumor promoter 12-O-tetradecanoylphorbol-13-acetate (ODC) at dose 17 nmol * p<0.05
Cricetinae gen. sp. [24] = test: Activity of compound the was expressed as ratio of active hamster tracheal organ cultures(TOC) to the total cultures at 10e-10 M concentration; 3/14; assay type: functional, Cricetulus griseus, Trachea; how it was run: as §1
Cricetinae gen. sp. [25] = test: Activity of compound the was expressed as ratio of active hamster tracheal organ cultures(TOC) to the total cultures at 10e-8 M concentration; 8/8; assay type: functional, Cricetulus griseus, Trachea; how it was run: as §1
Cricetinae gen. sp. [26] = test: Activity of compound the was expressed as ratio of active hamster tracheal organ cultures(TOC) to the total cultures at 10e-9 M concentration; 11/12; assay type: functional, Cricetulus griseus, Trachea; how it was run: as §1
Cricetinae gen. sp. [27] = test: Activity of compound the was expressed as ratio of active hamster tracheal organ cultures(TOC) to the total cultures at 10e-10 M concentration; 6/13; assay type: functional, Cricetulus griseus, Trachea; how it was run: as §1
Cricetinae gen. sp. [28] = test: Activity of compound the was expressed as ratio of active hamster tracheal organ cultures(TOC) to the total cultures at 10e-8 M concentration; 7/7; assay type: functional, Cricetulus griseus, Trachea; details: at 0.01 µM
Cricetinae gen. sp. [29] = test: Activity of compound the was expressed as ratio of active hamster tracheal organ cultures(TOC) to the total cultures at 10e-11 M concentration; 1/5; assay type: functional, Cricetulus griseus, Trachea; how it was run: as §1
[30] = Percent survivors at dose 300 umol/kg day; assay type: functional, Mus musculus; how it was run: as §2
[31] = Percent survivors at dose 600 umol/kg day; assay type: functional, Mus musculus; how it was run: as §2
Mus musculus [32] = organism: Mus musculus; test: Percent decrease in average number of papillomas 17 at dose; assay type: functional; how it was run: as §3
Mus musculus [33] = organism: Mus musculus; test: Tested for relative activity in a 20-week anti-papilloma experiment in female CD-1 mice at dose 17 nmol; assay type: functional; how it was run: as §3
[34] = molecular target: T1, Ornithine decarboxylase (Mus musculus); test: Inhibition of the induction of ornithine decarboxylase in mouse epidermis by the tumor promoter 12-O-tetradecanoylphorbol-13-acetate (ODC)) at dose 17 nmol
[35] = Mortality range in days at dose 300 umol/kg day; 14-15; assay type: functional, Mus musculus; how it was run: as §2
[36] = Percent survivors at dose 100 umol/kg day; assay type: functional, Mus musculus; how it was run: as §2
[37] = molecular target: T1, Ornithine decarboxylase (Mus musculus); test: TInhibition of the induction of ornithine decarboxylase in mouse epidermis by the tumor promoter 12-O-tetradecanoylphorbol-13-acetate (ODC) at dose 1.7 nmol
Cricetinae gen. sp. [38] = test: Activity of compound the was expressed as ratio of active hamster tracheal organ cultures(TOC) to the total cultures at 10e-9 M concentration; 7/7; assay type: functional, Cricetulus griseus, Trachea; how it was run: as §1
[39] = Mortality range in days at dose 600 umol/kg day; 9-10; assay type: functional, Mus musculus; how it was run: as §2
Mus musculus [40] = organism: Mus musculus; test: Percent decrease in average number of papillomas 170 at dose; assay type: functional; how it was run: as §3
Cricetinae gen. sp. [41] = test: Activity of compound the was expressed as ratio of active hamster tracheal organ cultures(TOC) to the total cultures at 10e-10 M concentration; 12/14; assay type: functional, Cricetulus griseus, Trachea; how it was run: as §1
Mus musculus [42] = organism: Mus musculus; test: Tested for relative activity in a 20-week anti-papilloma experiment in female CD-1 mice at dose 170 nmol; assay type: functional; how it was run: as §3
[43] = Percent survivors at dose 200 umol/kg day; assay type: functional, Mus musculus; how it was run: as §2

Compound: C/C(=C\c1ccc(C(=O)O)cc1)c1ccc2c(c1)C(C)(C)CCC2(C)C
- Activity (Cricetinae gen. sp. [1]): 6%
- Activity (Cricetinae gen. sp. [2]): 15%
- inhibition [3]: 89%
- Survivors at day 8 [4]: 87%
- Survivors at day 15 [4]: 0%
- Decrease (Mus musculus [5]): 92.3%
- Survivors at day 8 [6]: 97%
- Survivors at day 15 [6]: 0%
- Activity (Mus musculus [7]): 73%
- Activity (Mus musculus [8]): inactive
- Survivors at day 8 [9]: 50%
- Survivors at day 15 [9]: 0%
- Activity (Mus musculus [10]): 50%
- Mortality range [11]: 8 days
- Decrease (Mus musculus [12]): 62.9%
- Activity (Mus musculus [13]): inactive
- ED50 (Cricetinae gen. sp. [14]): 1e-12
- Activity (Cricetinae gen. sp. [15]): 15%
- Mortality range [16]: 15 days
- Mortality range [17]: 11 days
- inhibition [18]: 91%
- Survivors at day 8 [19]: 100%
- Survivors at day 15 [19]: 30%
- Mortality range [20]: 10 days

Compound: C/C(=C\c1ccc(C(=O)O)cc1)c1ccc2c(c1)C1CCC2C1 (stereo not given)
- Activity (Cricetinae gen. sp. [21]): 57%
- inhibition [22]: 33%
- inhibition [23]: 69%
- Activity (Cricetinae gen. sp. [24]): 3%
- Activity (Cricetinae gen. sp. [25]): 8%
- ED50 (Cricetinae gen. sp. [14]): 6e-10

Compound: CC1=C(/C=C/c2ccc3cc(C(=O)O)ccc3c2)C(C)(C)CCC1
- Activity (Cricetinae gen. sp. [26]): 92%
- Activity (Cricetinae gen. sp. [27]): 6%
- Activity (Cricetinae gen. sp. [28]): 7%
- Activity (Cricetinae gen. sp. [29]): 1%
- ED50 (Cricetinae gen. sp. [14]): 1e-10

Compound: C/C(=C\c1ccc(C(=O)O)cc1)c1ccc2c(c1)C(C)(C)CCS2
- Survivors at day 8 [30]: 100%
- Survivors at day 15 [30]: 80%
- Survivors at day 8 [31]: 100%
- Survivors at day 15 [31]: 0%
- Decrease (Mus musculus [32]): 93.4%
- Activity (Mus musculus [33]): 53%
- inhibition [34]: 85%
- Activity (Cricetinae gen. sp. [28]): 7%
- Mortality range [35]: 15 days
- Survivors at day 15 [9]: 100%
- Survivors at day 8 [36]: 100%
- Survivors at day 15 [36]: 100%
- inhibition [37]: 68%
- Activity (Cricetinae gen. sp. [38]): 100%
- Mortality range [39]: 10 days
- Decrease (Mus musculus [40]): 93.6%
- ED50 (Cricetinae gen. sp. [14]): 5e-11
- Activity (Cricetinae gen. sp. [41]): 12%
- Activity (Mus musculus [42]): 38%
- Survivors at day 8 [43]: 100%
